# Activity calls are given as the source filed them.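 How the source made its calls, unless noted: active means visually confirmed hit in the image check and inhibition above 20%; inconclusive means visually confirmed hit but inhibition not above 20%; inactive means no visual hit in the image check.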
# Key:
# [1] = inhibitors of TNFa-induced NFkB p65 translocation, primary screen, imaging, HUVEC, MLSMR starter and 10KST1 sets (AID 438;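 active means inhibition above 20% together with a positive visual image hit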;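 further: compound added about 3h40 before a 20 min TNFalpha stimulation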;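 on inhibition: signal is the nuclear over cytoplasmic p65 intensity ratio per well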); conditions: HUVEC TNFa-induced p65 nuclear translocation; cell count: measured here: nuclei count (cytotoxicity indicator), at 2.08 µM; inhibition: at 2 µM, stronger effect = higher value, 0% TNFa-plus-vehicle, 100% no-TNFa wells
# [2] = inhibitors of mutant huntingtin aggregation, primary screen, imaging, exon1htt(103Q)mCFP cells, high-content imaging (AID 483;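 active means visual image review flags a hit and inhibition of aggregation exceeds 20%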;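 further: compound exposure lasted 3 days before fixation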;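 on nuclei count: percent of the per-plate median nuclei count of sample wells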); conditions: exon1htt(103Q)mCFP cell line, aggregate imaging, at 2 µM; inhibition of aggregation: stronger effect = higher value; nuclei count: measured here: cell count, toxicity
# [3] = inhibitors of E-selectin induction by TNFa, primary screen, imaging, HUVEC, immunofluorescence, MLSMR starter and 10KST1 sets (AID 487); conditions: HUVEC TNFalpha-induced E-selectin immunofluorescence imaging, at 2 µM; inhibition: stronger effect = higher value; nuclei count: measured here: cell number, toxicity;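 on inhibition: signal is fraction of cell area covered by stained E-selectin grains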;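 on nuclei count: 100% = median nuclei count of all wells on the same plate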
# [4] = target: Voltage-gated potassium channel subunit beta-2 (Rattus norvegicus) (UniProt P62483); experiment: KvBeta enzyme negative modulators, primary screen, biochemical, NADPH fluorescence (AID 622;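 active means fluorescence slope higher than the sample average by over 3 SD, cut at about -0.22 in these data, passing the limit was not always enough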;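 further: slope of raw intensity against log time taken from 70 to 1610 s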); conditions: recombinant KvBeta, 4-cyanobenzaldehyde reduction, at 10 µM, stronger effect = higher value
# [5] = target: Voltage-gated potassium channel subunit beta-2 (Rattus norvegicus) (UniProt P62483); experiment: KvBeta positive modulators, primary screen, biochemical, NADPH fluorescence (AID 623;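 active means NADPH fluorescence slope more negative than the mean of all samples by about 3 SD, 99.7% confidence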;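 further: fluorescence intensity change per second fitted from 20 to 320 s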); conditions: Recombinant KvBeta, NADPH fluorescence decrease slope, 10 min; at 10 µM; stronger effect = lower value
# [6] = target: Muscarinic acetylcholine receptor M4 (Homo sapiens) (UniProt P08173); experiment: compounds altering M4/GIRK thallium flux, either direction, primary screen, M4 allosteric agonist project, cell-based, HEK293 M4/GIRK, BTC-AM (AID 625;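 active means fluorescence slope after compound addition differing from the mean of all tested samples at 99.7% confidence, mostly higher but some lower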;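 further: thallium influx through GIRK channels coupled to M4 in HEK293 cells with BTC-AM dye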); conditions: at 10 µM, actives lie on both sides
# Outline: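 Material – HEK293 cells with M4 receptor and GIRK channels · Buffer or medium – pH 7.3 thallium assay buffer · Doses – one dose, 10 µM final · Timing – cells overnight at 37 °C, BTC-AM loading 1 h, reads 2 min total · Measured by – kinetic fluorescence with BTC-AM dye · Controls – carbachol and DMSO controls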
# [7] = inhibitors of Sendai virus-induced IRF3 signaling, primary screen, TLR/RLR signaling modifier project, cell-based, Sendai virus stimulus, luciferase, 10K MLSCN set (AID 602276;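 active means inhibition at or above 50% at 10 µM; inactive means inhibition below 50%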;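 further: firefly luciferase from ISG56 promoter only with Renilla not read in this screen; 0% = Sendai virus plus DMSO and 100% = medium plus DMSO without virus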); conditions: HEK293 RL24 IRF3 luciferase reporter, at 10 µM, stronger effect = higher value
# [8] = inhibitors of poly I:C-induced TLR3 signaling, primary screen, cell-based, poly I:C stimulus, luciferase, 10K MLSCN set (AID 602277;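 active means inhibition of the reporter signal at or above 50%; inactive means inhibition below 50%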); conditions: HEK293-TLR3 RL24 IRF3 luciferase reporter, at 10 µM, stronger effect = higher value
# Sequence of Muscarinic acetylcholine receptor M4 (Homo sapiens) (P08173 whole entry, looked up): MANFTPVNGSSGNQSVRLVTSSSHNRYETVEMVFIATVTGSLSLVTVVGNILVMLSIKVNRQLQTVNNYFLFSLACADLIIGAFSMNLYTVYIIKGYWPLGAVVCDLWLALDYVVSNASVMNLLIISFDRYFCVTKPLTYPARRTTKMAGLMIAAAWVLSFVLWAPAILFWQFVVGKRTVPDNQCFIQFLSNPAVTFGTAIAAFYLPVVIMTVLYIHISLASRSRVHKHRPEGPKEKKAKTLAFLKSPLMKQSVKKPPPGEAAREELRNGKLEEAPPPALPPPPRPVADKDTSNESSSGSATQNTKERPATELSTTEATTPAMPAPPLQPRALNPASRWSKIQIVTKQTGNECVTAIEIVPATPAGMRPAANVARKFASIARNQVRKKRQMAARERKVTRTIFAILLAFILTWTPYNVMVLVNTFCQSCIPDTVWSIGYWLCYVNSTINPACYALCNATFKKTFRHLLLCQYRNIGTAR
# Sequence of Voltage-gated potassium channel subunit beta-2 (Rattus norvegicus) (P62483 whole entry, looked up): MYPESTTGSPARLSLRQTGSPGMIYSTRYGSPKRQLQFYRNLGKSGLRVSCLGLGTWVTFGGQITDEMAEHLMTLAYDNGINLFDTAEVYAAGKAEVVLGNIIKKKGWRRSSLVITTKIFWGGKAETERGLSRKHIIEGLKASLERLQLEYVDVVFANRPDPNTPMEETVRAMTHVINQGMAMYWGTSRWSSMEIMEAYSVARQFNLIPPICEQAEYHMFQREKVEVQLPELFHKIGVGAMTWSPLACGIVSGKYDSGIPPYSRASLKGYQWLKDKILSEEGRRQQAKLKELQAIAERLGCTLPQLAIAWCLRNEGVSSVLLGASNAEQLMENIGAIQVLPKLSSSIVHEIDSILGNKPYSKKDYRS
structure (smiles),measurement,setting,value
CC(C)c1ccc(-c2nc(N3CCCCC3)[nH]c(=O)c2C#N)cc1,cell count,[1],459
same,inhibition,[1],-4.5% (inactive)
same,inhibition of aggregation,[2],-12% (inactive)
same,nuclei count,[2],102%
same,inhibition,[3],-48.9% (inactive)
same,nuclei count,[3],107%
same,fluorescence slope,[4],-0.478 (inactive)
same,NADPH fluorescence slope,[5],-3.9e-06 (inactive)
same,fluorescence slope,[6],0.00632 (inactive)
same,inhibition,[7],-5% (inactive)
same,inhibition,[8],-1.05% (inactive)
Cc1coc(NC(=O)CSc2nc(-c3ccncc3)cc(C(F)(F)F)c2C#N)n1,cell count,[1],740
same,inhibition,[1],-7.9% (inactive)
same,inhibition of aggregation,[2],16.1% (inactive)
same,nuclei count,[2],86.8%
same,inhibition,[3],-29.3% (inactive)
same,nuclei count,[3],115%
same,fluorescence slope,[4],-0.471 (inactive)
same,NADPH fluorescence slope,[5],-2.9e-05 (inactive)
same,fluorescence slope,[6],0.00557 (inactive)
same,inhibition,[7],5.59% (inactive)
same,inhibition,[8],8.54% (inactive)
CN1CCN(C(=O)c2ccccc2N(Cc2ccccc2)S(C)(=O)=O)CC1,cell count,[1],359
same,inhibition,[1],4% (inactive)
same,inhibition of aggregation,[2],2.7% (inactive)
same,nuclei count,[2],111%
same,inhibition,[3],-6% (inactive)
same,nuclei count,[3],110%
same,fluorescence slope,[4],-0.596 (inactive)
same,NADPH fluorescence slope,[5],-6.8e-05 (inactive)
same,fluorescence slope,[6],0.00748 (inactive)
same,inhibition,[7],-0.336% (inactive)
same,inhibition,[8],4.8% (inactive)
CCOC(=O)C(C)On1c(SC(C)C(=O)OCC)nc2ccccc2c1=O (centres undefined),cell count,[1],808
same,inhibition,[1],-3.9% (inactive)
same,inhibition of aggregation,[2],10.3% (inactive)
same,nuclei count,[2],103%
same,inhibition,[3],-57.6% (inactive)
same,nuclei count,[3],107%
same,fluorescence slope,[4],-0.582 (inactive)
same,NADPH fluorescence slope,[5],-5.7e-05 (inactive)
same,fluorescence slope,[6],0.0065 (inactive)
same,inhibition,[7],20% (inactive)
same,inhibition,[8],20% (inactive)
Cc1cccc(OCC(=O)N2CCC(c3ccccc3)C2)c1 (centres undefined),cell count,[1],380
same,inhibition,[1],4.3% (inactive)
same,inhibition of aggregation,[2],-13.6% (inactive)
same,nuclei count,[2],101%
same,inhibition,[3],-6.3% (inactive)
same,nuclei count,[3],115%
same,fluorescence slope,[4],-0.426 (inactive)
same,NADPH fluorescence slope,[5],1.1e-05 (inactive)
same,fluorescence slope,[6],0.0091 (inactive)
same,inhibition,[7],-65.5% (inactive)
same,inhibition,[8],-177% (inactive)
C/C(=N\O)c1ccc2c3c([nH]c2c1)CCCC3,cell count,[1],364
same,inhibition,[1],-1.9% (inactive)
same,inhibition of aggregation,[2],6.7% (inactive)
same,nuclei count,[2],87.1%
same,inhibition,[3],-78.7% (inactive)
same,nuclei count,[3],96.4%
same,fluorescence slope,[4],-0.532 (inactive)
same,NADPH fluorescence slope,[5],-3.8e-05 (inactive)
same,fluorescence slope,[6],0.006 (inactive)
same,inhibition,[7],-28% (inactive)
same,inhibition,[8],-111% (inactive)
COc1ccccc1S(=O)(=O)n1cc(Cc2ccccc2)c(N)n1,cell count,[1],341
same,inhibition,[1],-21.8% (inactive)
same,inhibition of aggregation,[2],0.9% (inactive)
same,nuclei count,[2],89%
same,inhibition,[3],-28.1% (inactive)
same,nuclei count,[3],114%
same,fluorescence slope,[4],-0.493 (inactive)
same,NADPH fluorescence slope,[5],-1.1e-05 (inactive)
same,fluorescence slope,[6],0.0055 (inactive)
same,inhibition,[7],3.66% (inactive)
same,inhibition,[8],31.1% (inactive)
COc1ccc(-c2nc(N3CCCC3)[nH]c(=O)c2C#N)cc1,cell count,[1],373
same,inhibition,[1],-48.5% (inactive)
same,inhibition of aggregation,[2],-7.1% (inactive)
same,nuclei count,[2],107%
same,inhibition,[3],-50.2% (inactive)
same,nuclei count,[3],114%
same,fluorescence slope,[4],-0.471 (inactive)
same,NADPH fluorescence slope,[5],-1.8e-05 (inactive)
same,fluorescence slope,[6],0.0047 (inactive)
same,inhibition,[7],18.9% (inactive)
same,inhibition,[8],13% (inactive)
Cc1ccc(-c2nn3c(=O)c(C)nnc3s2)cc1,cell count,[1],571
same,inhibition,[1],-19.6% (inactive)
same,inhibition of aggregation,[2],-0.2% (inactive)
same,nuclei count,[2],98.1%
same,inhibition,[3],3.6% (inactive)
same,nuclei count,[3],108%
same,fluorescence slope,[4],-0.309 (inactive)
same,NADPH fluorescence slope,[5],-4.6e-06 (inactive)
same,fluorescence slope,[6],0.0056 (inactive)
same,inhibition,[7],-12.3% (inactive)
same,inhibition,[8],-53.9% (inactive)
COc1ccc(NC(=O)CCCN2C(=O)C3C4C=CC(C4)C3C2=O)c(OC)c1 (centres undefined),cell count,[1],554
same,inhibition,[1],-1.8% (inactive)
same,inhibition of aggregation,[2],5.1% (inactive)
same,nuclei count,[2],94.8%
same,inhibition,[3],49.6% (inactive)
same,nuclei count,[3],62.2%
same,fluorescence slope,[4],-0.554 (inactive)
same,NADPH fluorescence slope,[5],-2.9e-05 (inactive)
same,fluorescence slope,[6],0.00549 (inactive)
same,inhibition,[7],9.13% (inactive)
same,inhibition,[8],20.8% (inactive)
CC1CCN(S(=O)(=O)c2ccc(S(=O)(=O)NCC(=O)C(C)(C)C)cc2)CC1,cell count,[1],528
same,inhibition,[1],-14.7% (inactive)
same,inhibition of aggregation,[2],-10.2% (inactive)
same,nuclei count,[2],113%
same,inhibition,[3],-189% (inactive)
same,nuclei count,[3],166%
same,fluorescence slope,[4],-0.571 (inactive)
same,NADPH fluorescence slope,[5],-7.1e-05 (inactive)
same,fluorescence slope,[6],0.00717 (inactive)
same,inhibition,[7],0.588% (inactive)
same,inhibition,[8],9.79% (inactive)
CCOCCCNC(=O)c1ccc2c(c1)ncn2C1CCCC1,cell count,[1],573
same,inhibition,[1],-4.8% (inactive)
same,inhibition of aggregation,[2],-5.5% (inactive)
same,nuclei count,[2],100%
same,inhibition,[3],-12% (inactive)
same,nuclei count,[3],94.4%
same,fluorescence slope,[4],-0.495 (inactive)
same,NADPH fluorescence slope,[5],4.4e-05 (inactive)
same,fluorescence slope,[6],0.00159 (inactive)
same,inhibition,[7],-12.4% (inactive)
same,inhibition,[8],-122% (inactive)
O=C(NC1CCc2ccccc21)C1CCN(S(=O)(=O)c2ccc(-n3cnnn3)cc2)CC1 (centres undefined),cell count,[1],698
same,inhibition,[1],7.5% (inactive)
same,inhibition of aggregation,[2],-23.2% (inactive)
same,nuclei count,[2],118%
same,inhibition,[3],-37.5% (inactive)
same,nuclei count,[3],91.8%
same,fluorescence slope,[4],-0.553 (inactive)
same,NADPH fluorescence slope,[5],1.5e-06 (inactive)
same,fluorescence slope,[6],0.00483 (inactive)
same,inhibition,[7],15.1% (inactive)
same,inhibition,[8],30.1% (inactive)
CCCCN(C)Cc1c(C)[nH]c2c(Cl)cccc2c1=O,cell count,[1],326
same,inhibition,[1],-0.2% (inactive)
same,inhibition of aggregation,[2],0.9% (inactive)
same,nuclei count,[2],92.1%
same,inhibition,[3],-38.6% (inactive)
same,nuclei count,[3],92.3%
same,fluorescence slope,[4],-0.434 (inactive)
same,NADPH fluorescence slope,[5],3.3e-05 (inactive)
same,fluorescence slope,[6],0.00844 (inactive)
same,inhibition,[7],7.84% (inactive)
same,inhibition,[8],23.5% (inactive)

# Source: PubChem BioAssay
